Results from ChEMBL document CHEMBL1127621, “Electron-deficient DNA-intercalating agents as antitumor drugs: aza analogues of the experimental clinical agent N-[2-(dimethylamino)ethyl]acridine-4-carboxamide” (J Med Chem, 1994).
Calls of active or inactive are those of the source. The calls are words filed in the database; no cut-off is given here.

What was measured:
Nucleic Acid = assay: Inhibitory concentration against ethidium bromide binding to [poly(dA-dT)] [poly(dA-dT)]; format: nucleic-acid assay
Procedure, shortened: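 Fluorometric ethidium displacement using poly[d(A-T)]. C50 is the micromolar ligand concentration that displaces 50% of previously bound ethidium. For intercalators it is inversely proportional to the ligand–DNA association constant.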

P388 = assay: Inhibition of P388 leukemia cells growth in culture; format: functional, cell-based; settings: Mus musculus
Procedure, shortened: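 P388 leukemia cells in exponential growth were exposed to drug for 70 h. IC50 is the micromolar concentration that reduces cell growth to 50% of control values.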

Mus musculus [1] = assay: Optimal dose required to inhibit P388 leukemia cells when administered intraperitoneally in mice; format: functional
Procedure, shortened: (§1)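 Mice were inoculated ip with 10^6 P388 leukemia cells. Drug was given ip on days 1, 5 and 9 in 0.1 mL of 30% v/v EtOH-water, with dose in mg/kg/day. Optimal dose was determined, and ILS is the % lifespan increase over tumor-bearing controls at that dose.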

Mus musculus [2] = assay: Percentage increase in lifespan of P388 tumor-bearing mice compared with tumor-bearing controls at optimal dose of 65 mg/kg/day; NA= Not active; format: functional, organism-based; procedure, shortened: as §1
Mus musculus [3] = assay: Percentage increase in lifespan of P388 tumor-bearing mice compared with tumor-bearing controls at optimal dose of 65 mg/kg/day; format: functional
Mus musculus [4] = assay: Percentage increase in lifespan of P388 tumor-bearing mice compared with tumor-bearing controls at optimal dose of 150 mg/kg/day; NA = Not active; format: functional, organism-based; procedure, shortened: as §1
Mus musculus [5] = assay: Percentage increase in lifespan of P388 tumor-bearing mice compared with tumor-bearing controls at optimal dose of 65 mg/kg/day; NA=Not active; format: functional, organism-based; procedure, shortened: as §1

Structure (SMILES)	C50 (Nucleic Acid) [µM]	IC50 (P388) [µM]	OD (Mus musculus [1]) [mg/kg/day]	ILS (Mus musculus [2])	ILS at 65 mg/kg/day (Mus musculus [3]) [%]	ILS (Mus musculus [4])	ILS (Mus musculus [5])
CN(C)CCNC(=O)C1=CC=C([N+](=O)[O-])C2C(=O)c3ccccc3N=C12 (stereo unspecified)	23	0.55	–	–	–	–	–
CN(C)CCNC(=O)c1cccc2c(O)c3ccc([N+](=O)[O-])cc3nc12	4.1	1.2	65	inactive	–	–	–
C(=N/NC1=NCCN1)/c1cccc2cc3cnccc3nc12	6.6	12.3	–	–	–	–	–
CN(C)CCNC(=O)c1cccc2c(O)c3cccc([N+](=O)[O-])c3nc12	2.4	0.083	45	–	65	–	–
CN(C)CCn1c(=O)c2cccc3c(=O)c4ccncc4n(c1=O)c32	10.7	> 40	–	–	–	–	–
CN(C)CCNC(=O)c1cccc2c(O)c3ccncc3nc12	18.5	> 40	–	–	–	–	–
CN(C)CCNC(=O)c1cccc2cc3ccncc3nc12	4.6	8.3	–	–	–	–	–
C[N+](C)(C)CC(=O)N/N=C\c1cccc2cc3cccnc3nc12	11.1	1.65	65	inactive	–	–	–
CN(C)CCNC(=O)c1cccc2cc3ncccc3nc12	11.1	4.4	–	–	48	–	–
CN(C)CCNC(=O)c1ccc([N+](=O)[O-])c2cc3cccnc3nc12	2.1	0.15	20	inactive	–	–	–
CN(C)CCNC(=O)c1cccc2c(O)c3cc([N+](=O)[O-])ccc3nc12	5.9	3.5	–	–	–	–	–
CN(C)CCNC(=O)c1ccc([N+](=O)[O-])c2c(O)c3cccnc3nc12	10.4	0.018	65	–	31	–	–
CN(C)CCNC(=O)c1cc([N+](=O)[O-])cc2c(O)c3cccnc3nc12	11	1.3	–	–	–	–	–
CN(C)CCNC(=O)c1cccc2c(=O)c3ccccc3[nH]c12	15	1.7	–	–	–	inactive	–
CN(C)CCNC(=O)c1cccc2c(O)c3cnccc3nc12	–	> 40	–	–	–	–	–
CN(C)CCNC(=O)c1ccc([N+](=O)[O-])c2c(O)c3cnccc3nc12	6.2	1	–	–	–	–	–
CN(C)CCNC(=O)c1cccc2c(O)c3cccnc3nc12	27.7	5.5	–	–	–	inactive	–
CN(C)CCNC(=O)c1ccc([N+](=O)[O-])c2cc3ncccc3nc12	3.1	0.085	45	inactive	–	–	–
CN(C)CCNC(=O)c1cccc2cc3ccccc3nc12	5	0.11	–	–	91	–	–
C(=N/NC1=NCCN1)/c1cccc2cc3ncccc3nc12	5.4	3.3	45	inactive	–	–	–
CN(C)CCNC(=O)c1ccc([N+](=O)[O-])c2cc3cnccc3nc12	4.4	5	–	–	–	–	–
C(=N/NC1=NCCN1)/c1cccc2cc3cccnc3nc12	5	12	–	–	–	–	–
CN(C)CCNC(=O)c1cc([N+](=O)[O-])cc2c(O)c3ccccc3nc12	4.5	0.91	45	inactive	–	–	–
CN(C)CCNC(=O)c1cccc2cc3cccnc3nc12	7.6	0.49	–	–	–	–	inactive
C(=N/NC1=NCCN1)/c1cccc2cc3ccncc3nc12	5.9	25	–	–	–	–	–
Oc1c2cccnc2nc2c(/C=N\NC3=NCCN3)cccc12	4	22	–	–	–	–	–
Oc1c2cccc(/C=N\NC3=NCCN3)c2nc2cccnc12	9.6	> 40	–	–	–	–	–
C[N+](C)(C)CC(=O)N/N=C\c1cccc2c(O)c3cccnc3nc12	7.3	> 40	–	–	–	–	–
